Laboratory results from article PMC8387982 (ACS Omega, 2021).

Tests used:
human erythrocytes = experiment: Hemolytic assay; assay type: cell-based; details: concentration causing 10% hemolysis of erythrocytes; 1 h, 37 °C
[1] = Circular dichroism, α-helical content; assay type: physicochemical
Method in brief: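 CD spectra recorded at 25 °C in a 1.0 mm quartz cell over 190–260 nm (50 nm/min, 1 nm bandwidth, 1 s response). Test compound at 50 μM final in deionized water or 50% TFE. Observed ellipticity corrected for buffer and converted to mean residue ellipticity using peptide concentration, path length and residue number.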

[2] = system: bacteria (S. aureus, B. subtilis, E. coli, P. aeruginosa, K. pneumoniae); experiment: Geometric mean of the peptide MICs; assay type: cell-based; details: over the five bacterial strains
Method in brief: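 Broth microdilution: single colony grown in MHB at 37 °C for 16–24 h. Log-phase culture diluted to 1×10^6 CFU/mL and mixed with equal volumes of serially diluted test compound. […] At least three independent experiments, each with three technical replicates. Geometric mean of MICs across strains computed.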

[3] = system: human glomerular mesangial cell (GMC) line; experiment: MTT cytotoxicity assay; assay type: cell-based; details: read-out: IC50 for GMC, 12 h, peptides 1-256 μM
Method in brief: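 MTT assay: human GMC cells seeded at 1.0×10^4 cells/well and exposed to test compound (1–256 μM) for 12 h at 37 °C, 5% CO2. Then 0.5 mg/mL MTT added for 4 h at 37 °C; formazan dissolved in DMSO and read at 570 nm. At least three independent experiments, each with three technical replicates.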

[4] = system: K. pneumoniae ATCC 700603; experiment: Checkerboard FIC with conventional antibiotics; assay type: cell-based, Klebsiella pneumoniae
Method in brief: (§1)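 Checkerboard assay: test compound and antibiotic mixed at 2× their MICs, then 2-fold serial dilutions made in MHB. Equal volume of bacteria (1×10^6 CFU/mL) added and incubated 18–24 h at 37 °C. Growth read as in the MIC assay. FIC = (MIC peptide in combination/MIC peptide alone) + (MIC antibiotic in combination/MIC antibiotic alone). Interpretation: ≤0.5 synergy; 0.5–1 additive; 1.0–<4.0 indifference; ≥4 antagonism.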

E. coli ATCC 25922 = experiment: Checkerboard FIC with conventional antibiotics; assay type: cell-based, Escherichia coli
Method in brief: as §1

P. aeruginosa ATCC 27853 = experiment: Checkerboard FIC with conventional antibiotics; assay type: cell-based, Pseudomonas aeruginosa; details: in combination with rifampicin
Method in brief: as §1

Substance: H-GLLKRIKTLL-NH2 [Anoplin]
- MHC (minimum hemolytic concentration) (human erythrocytes): >256 µM
- α-helix in 50% TFE ([1]; CD, 50 μM peptide, 50% TFE, 25 °C): 82.64%
- α-helix in water ([1]; CD, 50 μM peptide, deionized water, 25 °C): 14.03%
- α-helical structure in water (CD) ([1]; water environment, result in words): did not show a α-helical structure
- GM (geometric mean of the peptide MICs) [2]: 48.50 µM
- IC50 [3]: > 256 µM

Substance: polymyxin B
- FIC ([4]; in combination with gentamicin): 0.5
- FIC ([4]; in combination with rifampicin): 0.3125
- FIC (E. coli ATCC 25922; in combination with gentamicin): 0.3125
- FIC (E. coli ATCC 25922; in combination with rifampicin): 0.125
- FIC (P. aeruginosa ATCC 27853): 0.3125
